From ChEMBL document CHEMBL2062506, “Synthesis, characterization and structure optimization of a series of thiazolidinone derivatives as Entamoeba histolytica inhibitors” (Eur J Med Chem, 2012)

Experiments:
[1] = Octanol-water partition coefficient, log P of the compound; format: physicochemical
[2] = test system: Entamoeba histolytica; test: Antiamoebic activity against Entamoeba histolytica HM-1:IMSS after 72 hrs by microdilution method
[3] = test system: HepG2; test: Cytotoxicity against human HepG2 cells after 48 hrs by MTT assay; format: cell-based; settings: for IC50: Homo sapiens, HepG2, 48 h; for inhibition (INH): human, hepg2, 48 h
Outline: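 HepG2 cells grown in DMEM with 10% heat-inactivated FBS and antibiotics at 37 °C, 5% CO2. Cells seeded at 1.2 × 10^4/well and grown 48 h, then exposed 48 h to 3.13–100 µM compound (DMSO stock diluted in medium). MTT (5 mg/mL) added for 4 h, formazan dissolved in DMSO, A570 read against 655 nm reference. Viability expressed relative to untreated cells; triplicate, repeated thrice.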

SMILES | logP [1] | IC50 [2] | IC50 [3] | inhibition (INH) [3]
CC(C)CN1C(=O)/C(=C/c2ccc(O)cc2)S/C1=N\c1ccccc1 | 5.08 | 2450 nM | – | –
COc1ccc(/C=C2\S/C(=N\c3ccccc3)N(CC(C)C)C2=O)cc1OC | 5.06 | 440 nM | > 100000 nM | Dose-dependent effect
COc1ccc(/C=C2\S/C(=N\c3ccccc3)N(CC(C)C)C2=O)cc1 | 5.22 | 2720 nM | – | –
Cc1ccc(/C=C2\S/C(=N\c3ccccc3)N(CC(C)C)C2=O)cc1 | 5.89 | 3210 nM | – | –
CC(C)CN1C(=O)/C(=C/c2ccccc2O)S/C1=N\c1ccccc1 | 5.08 | 2040 nM | – | –
CC(C)CN1C(=O)/C(=C/c2ccc3c(c2)OCO3)S/C1=N\c1ccccc1 | 5 | 16700 nM | – | –
Cc1ccsc1/C=C1\S/C(=N\c2ccccc2)N(CC(C)C)C1=O | 5.81 | 110 nM | 89200 nM | Dose-dependent effect
COc1ccc(OC)c(/C=C2\S/C(=N\c3ccccc3)N(CC(C)C)C2=O)c1 | 5.06 | 1950 nM | – | –
CC(C)CN1C(=O)/C(=C/c2ccc(Cl)cc2)S/C1=N\c1ccccc1 | 5.98 | 1920 nM | – | –
CC(C)CN1C(=O)/C(=C/c2ccc([N+](=O)[O-])cc2)S/C1=N\c1ccccc1 | 5.32 | 138 nM | > 100000 nM | Dose-dependent effect
Cc1ncc([N+](=O)[O-])n1CCO [METRONIDAZOLE] | – | 1640 nM | > 100000 nM | Dose-dependent effect

Continued, in another order:

logP [1] | IC50 [2] | SMILES | IC50 [3] | inhibition (INH) [3]
4.4 | 600 nM | CC(C)CN1C(=O)/C(=C/c2ccccn2)S/C1=N\c1ccccc1 | > 100000 nM | Dose-dependent effect
4.92 | 640 nM | COc1cc(/C=C2\S/C(=N\c3ccccc3)N(CC(C)C)C2=O)ccc1O | 89500 nM | Dose-dependent effect
5.98 | 660 nM | CC(C)CN1C(=O)/C(=C/c2cccc(Cl)c2)S/C1=N\c1ccccc1 | 88100 nM | Dose-dependent effect
6.34 | 960 nM | CCc1ccc(/C=C2\S/C(=N\c3ccccc3)N(CC(C)C)C2=O)cc1 | 84700 nM | Dose-dependent effect
6.26 | 3710 nM | CC(C)CN1C(=O)/C(=C/c2ccccc2C(F)(F)F)S/C1=N\c1ccccc1 | – | –
5.49 | 172 nM | CC(C)CN1C(=O)/C(=C/c2ccc(N(C)C)cc2)S/C1=N\c1ccccc1 | > 100000 nM | Dose-dependent effect
